Data on one compound can be found in ChEMBL document CHEMBL1275586, “Phenotypic susceptibility to bevirimat in isolates from HIV-1-infected patients without prior exposure to bevirimat” (Antimicrob Agents Chemother, 2010).

SMILES strings stand for the structures.

The test system of assay [1] is Human immunodeficiency virus 1. The assay can be described thus: Antiviral activity against antiretroviral-pretreated PI-resistant Human immunodeficiency virus 1 isolate 28 infected in human MT-2 cells by XTT assay relative to wild-type. Type of assay: functional, MT2. In a few lines:
(§1)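 Patient-derived Gag fragments were pooled as bacterial colonies to keep quasispecies diversity and ligated into the pXXLAI (HIV-1 LAI) backbone. Virus was made by transfecting 293T cells and harvesting supernatant 2 days later. MT-2 cells were infected at 37°C with an inoculum titrated to give an XTT signal-to-noise of 2.5–4.0. Cells were plated into drug dilutions, incubated 5 days at 37°C, and read by XTT absorbance (450−650 nm). EC50 was taken from percent cell death and expressed as fold change versus wild-type LAI.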
On the technique in general: Formazan colour is commonly taken as a measure of viable cells.

Assay [2] relates to Human immunodeficiency virus 1. The assay can be described thus: Antiviral activity against Human immunodeficiency virus 1 isolate 29 harboring Gag-capsid I138M, A146P, R286K and A326S mutant gene and protease L10F, I13V, V32I, M36L, S37N, M46I, I47V, I62V, L63P, A71I, I72V and V82A mutant gene infected in human MT-2 cells by XTT-assay relative to wild-type. In kind it is functional, MT2. In a few lines: (§2)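 Patient Gag-protease (SfoI-XmaI) fragments were ligated into the pXXLAI backbone, with colonies pooled to keep quasispecies. Virus came from 293T transfection, harvested at 2 days. MT-2 infection at 37°C used an input giving XTT signal-to-noise of 2.5–4.0 (≈MOI 0.001). Cells at ≈17,000/well with drug dilutions, 5 days, 37°C; XTT 1 h, A450–650. EC50 from % cell death; fold change vs wild-type LAI.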

For assay [3], the system named is Human immunodeficiency virus 1. Put plainly: Antiviral activity against Human immunodeficiency virus 1 isolate 7 harboring Gap-SP-1 V362I mutant infected in human MT-2 cells by XTT-assay relative to wild-type. Type of assay: functional, MT2. The method, boiled down: as §2
Assay [4] has as its system Human immunodeficiency virus 1. Put plainly: Antiviral activity against Human immunodeficiency virus 1 isolate 35 harboring Gag-capsid G357S mutant gene and Gag-SP1 V370A, T371Q, N372S, T375N and I376M mutant gene infected in human MT-2 cells by XTT assay relative to wild-type. In kind it is functional, MT2. In a few lines: as §2
Assay [5] relates to Human immunodeficiency virus 1. The assay can be described thus: Antiviral activity against antiretroviral-pretreated PI-resistant Human immunodeficiency virus 1 isolate 2 harboring Gag-SP-1 S373A, A374G and T375A mutant gene infected in human MT-2 cells by XTT assay relative to wild-type.
Assay [6] relates to Human immunodeficiency virus 1. Put plainly: Antiviral activity against antiretroviral-pretreated PI-resistant Human immunodeficiency virus 1 isolate 6 harboring Gag-SP-1 V370A,S373A and A374T mutant gene infected in human MT-2 cells by XTT assay relative to wild-type. In kind it is functional, MT2. The method, boiled down:
as §1

The subject of assay [7] is Human immunodeficiency virus 1. The assay can be described thus: Antiviral activity against Human immunodeficiency virus 1 LAI Gag-[…] V362I mutant infected in human MT-2 cells by XTT-assay relative to wild-type. Type of assay: functional, MT2. In a few lines:
(§3)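 Site-directed mutants were made by two-round overlap PCR into the pXXLAI (HIV-1 LAI) backbone from an individual clone, then transfected into 293T cells, with supernatant harvested at 2 days. MT-2 cells were infected at an input giving an XTT signal-to-noise of 2.5–4.0, plated at ≈17,000 cells/well with drug dilutions, and read by XTT after 5 days. EC50 from % cell death; fold change vs wild-type LAI.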

In assay [8] the test system is Human immunodeficiency virus 1. Put plainly: Antiviral activity against antiretroviral-pretreated PI-resistant Human immunodeficiency virus 1 isolate 9 harboring Gag-SP1 T375N and I376V mutant gene infected in human MT-2 cells by XTT assay relative to wild-type. Type of assay: functional, MT2. The method, boiled down:
as §1

Assay [9] concerns Human immunodeficiency virus 1. Put plainly: Antiviral activity against antiretroviral-pretreated PI-resistant Human immunodeficiency virus 1 isolate 29 harboring Gag-SP-1 T375A mutant gene infected in human MT-2 cells by XTT assay relative to wild-type. Type of assay: functional, MT2. The method, boiled down:
as §1

Assay [10] deals with Human immunodeficiency virus 1. Put plainly: Antiviral activity against Human immunodeficiency virus 1 isolate 6 harboring Gag-SP-1 S373 and A374 mutant infected in human MT-2 cells by XTT-assay relative to wild-type. In kind it is functional, MT2. The method, boiled down:
as §2

The test system of assay [11] is Human immunodeficiency virus 1. Put plainly: Antiviral activity against antiretroviral-pretreated PI-resistant Human immunodeficiency virus 1 isolate 5 harboring Gag-SP1 Q369H and T375N mutant gene infected in human MT-2 cells by XTT assay relative to wild-type. In kind it is functional, MT2. In a few lines:
as §1

Assay [12] has as its system Human immunodeficiency virus 1. The assay can be described thus: Antiviral activity against Human immunodeficiency virus 1 isolate 39 harboring Gag-capsid G357S and V362I mutant gene and Gag-SP-1 T375A mutant gene infected in human MT-2 cells by XTT assay relative to wild-type. In kind it is functional, MT2. In a few lines: as §2
The subject of assay [13] is Human immunodeficiency virus 1. The assay can be described thus: Antiviral activity against antiretroviral-pretreated PI-resistant Human immunodeficiency virus 1 isolate 24 harboring Gag-capsid V362I mutant gene, Gag-SP-1 V370A, N372T and T375A mutant gene and deletion at T371 in Gag-SP-1 infected in human MT-2 cells by XTT assay relative to wild-type. In kind it is functional, MT2. In a few lines: as §1

Assay [14] concerns Human immunodeficiency virus 1. Put plainly: Antiviral activity against Human immunodeficiency virus 1 isolates harboring deletion at T371 in Gag-SP-1 relative to wild-type. Type of assay: functional. In a few lines:
as §3

The test system of assay [15] is Human immunodeficiency virus 1. The assay can be described thus: Antiviral activity against antiretroviral-pretreated PI-resistant Human immunodeficiency virus 1 isolate 26 harboring Gag-SP1 N372S, S373P and T375N mutant gene infected in human MT-2 cells by XTT assay relative to wild-type. Type of assay: functional, MT2. In a few lines:
as §1

The test system of assay [16] is Human immunodeficiency virus 1. The assay can be described thus: Antiviral activity against antiretroviral-pretreated Human immunodeficiency virus 1 isolate 8 infected in human MT-2 cells by XTT assay relative to wild-type. In kind it is functional, MT2. The method, boiled down:
as §1

In assay [17] the test system is Human immunodeficiency virus 1. Put plainly: Antiviral activity against Human immunodeficiency virus 1 isolate 33 harboring Gag-SP1 S368G, V370M and S373T mutant gene infected in human MT-2 cells by XTT assay relative to wild-type. In kind it is functional, MT2. In a few lines:
as §2

Assay [18] relates to Human immunodeficiency virus 1. Put plainly: Antiviral activity against antiretroviral-pretreated PI-resistant Human immunodeficiency virus 1 isolate 23 harboring Gag-capsid G357S and V362I mutant gene, Gag-SP-1 V370A and T375A mutant gene and deletion at T371 in Gag-SP-1 infected in human MT-2 cells by XTT assay relative to wild-type. In kind it is functional, MT2. In a few lines: as §1

For assay [19], the system named is Human immunodeficiency virus 1. Put plainly: Antiviral activity against Human immunodeficiency virus 1 isolate 34 harboring Gag-capsid G357S mutant gene and Gag-SP1 V370A, N372T, S373P and T375A mutant gene infected in human MT-2 cells by XTT assay relative to wild-type. Type of assay: functional, MT2. In a few lines:
as §2

Assay [20] relates to Human immunodeficiency virus 1. The assay can be described thus: Antiviral activity against antiretroviral-pretreated PI-resistant Human immunodeficiency virus 1 isolate 27 harboring infected in human MT-2 cells by XTT assay relative to wild-type.
In assay [21] the test system is Human immunodeficiency virus 1. The assay can be described thus: Antiviral activity against Human immunodeficiency virus 1 isolates harboring Gag-SP-1 V370A mutant gene relative to wild-type. In kind it is functional. The method, boiled down:
as §3

Assay [22] deals with Human immunodeficiency virus 1. The assay can be described thus: Antiviral activity against antiretroviral-pretreated Human immunodeficiency virus 1 isolate 12 harboring Gag-capsid G357S and V362I mutant gene infected in human MT-2 cells by XTT assay relative to wild-type. Type of assay: functional, MT2. The method, boiled down:
as §1

For assay [23], the system named is Human immunodeficiency virus 1. The assay can be described thus: Antiviral activity against Human immunodeficiency virus 1 isolate 30 infected in human MT-2 cells by XTT assay relative to wild-type. In kind it is functional, MT2.

`C=C(C)[C@@H]1CC[C@]2(C(=O)O)CC[C@]3(C)[C@H](CC[C@@H]4[C@@]5(C)CC[C@H](OC(=O)CC(C)(C)C(=O)O)C(C)(C)[C@@H]5CC[C@]43C)[C@@H]12` [BEVIRIMAT]: the “fold change (FC)” value in assay [1] is recorded as 1.3; in assay [2] it was greater than 100; in assay [3] it was greater than 100; in [4], greater than 100; in [5], greater than 100; in assay [6] it was greater than 100. In addition, the “fold change (FC)” value in [7] is listed as greater than 100; in assay [8], 4.7; in [9], greater than 100; in assay [10], greater than 100; in assay [11], 2.2; in assay [12], greater than 100. In addition, the “fold change (FC)” value is recorded as greater than 100 in assay [13]; 52.2 in assay [14]; 1.3 in assay [15]; 1.2 in [16]; greater than 100 in [17]; greater than 100 in assay [18]. For the same compound, the “fold change (FC)” value in assay [19] was greater than 100; in assay [20], 36; in [21], greater than 151.4; in assay [22], greater than 100; in assay [23], 5.2.
